Data set [1] deals with Hcrt receptor-deficient mice. As to conditions: ref Irukayama-Tomobe et al., 2017; cited from earlier work.
Data set [2] relates to Hcrt-deficient, Hcrt neuron-ablated and wild-type mice. Conditions: peripheral administration; ref Irukayama-Tomobe et al., 2017; cited from earlier work.
The test system of data set [3] is Hcrt peptide-deficient and Hcrt neuron-ablated mice. Conditions: ref Irukayama-Tomobe et al., 2017; cited from earlier work.
The subject of data set [4] is narcoleptic male orexin/tTA; TetO-DTA mice. The data set is described as follows: Gross motor activity, running wheel activity and subcutaneous temperature. The data set is classed as in vivo, mouse. A digest of the protocol: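 Gross motor activity came from the implanted subcutaneous telemeter, alongside home-cage running-wheel activity and bouts and subcutaneous temperature, analysed per ZT hour after dosing. Male DTA mice (n = 7), adapted ≥2 weeks to wheels, handling and dosing, received vehicle or 1, 3 or 10 mg/kg s.c. or i.p. 15 min before ZT12 in repeated-measures order. Analysis was 2-way RM ANOVA (treatment × time) with Holm-Sidak.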

Data set [5] is classed as in vivo. As to conditions: mouse, ip, 10 mg/kg. In outline:
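Dosing was 10 mg/kg, s.c. or i.p. by compound, with sparse sampling of plasma and brain. Total drug measured by LC-MS/MS was multiplied by fraction unbound to give free concentrations. Fraction unbound came from 5 μM compound incubated in mouse plasma or brain homogenate by rapid equilibrium dialysis. Parameters were derived by noncompartmental analysis, with terminal half-life by best fit.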

Data set [6] concerns narcoleptic male orexin/tTA; TetO-DTA mice. The data set can be described thus: EEG spectral power analysis. The data set is classed as in vivo, mouse. A digest of the protocol:
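Male orexin/tTA;TetO-DTA mice (n = 7) with subcutaneous EEG/EMG telemeters received vehicle or 1, 3 or 10 mg/kg (s.c. or i.p. by compound, 10 mL/kg) 15 min before light offset at ZT12. Design was repeated measures in balanced order, ≥3 d apart. Normalized EEG spectra were taken in 0.122 Hz bins and bands: delta 0.5–4, theta 4–9, alpha 9–12, beta 12–30, low gamma 30–60, high gamma 60–100 Hz. Each state needed ≥3 animals. Analysis was 2-way RM ANOVA with Holm-Sidak.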

Data set [7] can be described thus: Fraction unbound by rapid equilibrium dialysis. The data set is classed as in vitro ADME. As to conditions: mouse.
In data set [8] the test system is narcoleptic male orexin/tTA; TetO-DTA mice. The data set is described as follows: EEG/EMG sleep/wake and cataplexy scoring after dosing before dark onset. Type of data set: in vivo, mouse. A digest of the protocol: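 Crossover in telemetered male DTA mice (n = 7) given 1, 3 or 10 mg/kg s.c. or i.p., or the matching vehicle, 15 min before ZT12, ≥3 d between doses. EEG/EMG were scored for 6 h as hourly and cumulative time per state and as bouts. NREM latency ran from dosing to the first 6 consecutive NREM epochs; REM latency to the first 3 REM epochs. Analysis used 1-way ANOVA or 2-way RM ANOVA (treatment × time), with Holm-Sidak vs vehicle.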

[9] abbreviates: first post-dosing hour (ZT13), 3 and 10 mg/kg i.p.

As a reminder, the Cmax is the peak of the concentration-time curve. One may read the Tmax as the time from dosing to the highest level. For orientation: half-life means the time in which the quantity being followed falls by half. A higher half-life goes with slow loss. The AUC(0-t) is the area under the concentration-time curve up to a stated or last time point. Low values mean less exposure, high ones more exposure. By fraction unbound is commonly meant the share of the substance not bound to proteins or other matrix. A high value points to weak binding.

Like-named read-outs stand apart in the source and are kept apart here.

Regarding `COc1ccc(-c2cccc(C(=O)N(C)C)c2)cc1S(=O)(=O)Nc1cccc(NCCNC(=O)c2ccccc2N(C)C)c1` [YNT-185], the “Sleep onset REM periods (SOREMs)” value in data set [1] is “but not in Hcrt receptor-deficient mice”; in data set [3], “reduced sleep onset REM periods (SOREMs)”. Further, the Wakefulness entry in data set [2] is “promoted wakefulness”.
For the molecule `CCNC(=O)N1CCC[C@H](NS(C)(=O)=O)[C@@H]1CO[C@H]1CC[C@@H](C(C)C)CC1` [ARN-776, (2R,3S)-N-ethyl-2-{[(cis-4-isopropylcyclohexyl)oxy]methyl}−3-[(methylsulfonyl)amino]piperidine-1-carboxamide], the “Number of running bouts” value in data set [4] (ZT13, 3 and 10 mg/kg i.p.) is reported as “more running bouts”. The Gross motor activity entry in data set [4] (ZT15, highest dose i.p.) is reported as “reduced gross motor activity”. Besides, in data set [4] (setting [9]), the Gross motor activity entry is “significantly increased motor activity”, the Running wheel activity result is given as “significantly increased running wheel activity” and the “Subcutaneous temperature (Tsc)” value is listed as “significantly increased Tsc”. For the same molecule, in data set [5] (brain), the Cmax came to 13 ng/g, the Tmax was 10 min and the half-life was determined as 38 min. For the same molecule, in data set [5] (plasma), the AUC(0-t) is 191 ng·h/mL, the Cmax was 326 ng/mL, the Tmax is 10 min and the half-life was found to be 125 min. For the same molecule, the “High gamma EEG power during Wake across the entire recording period” value in data set [6] (10 mg/kg i.p., p = 0.04) was “significantly increased high gamma”. In addition, in data set [6] (ZT13, 3 mg/kg i.p.), the “Waking EEG low and high gamma power” value is “significantly increased”. Besides, the “NREM EEG alpha and high gamma power” value in data set [6] (ZT14, 10 mg/kg i.p.) is listed as “significant reductions”. Further, the “NREM EEG high gamma power” value in data set [6] (ZT15, 10 mg/kg i.p.) is on record as “reduction of high gamma continued into ZT15”. Also, the “Waking EEG power in alpha, low gamma and high gamma” value in data set [6] (first post-dosing hour, 10 mg/kg i.p.) is reported as “significantly increased power in all three of these bands”. In addition, the fraction unbound at 5 μM in data set [7] (mouse brain homogenate) was 0.121. For the same molecule, the fraction unbound at 5 μM in data set [7] (mouse plasma) came out at 0.176. The “Number of Wake bouts across the entire 6-h recording” value in data set [8] (3 mg/kg (p = 0.03) and 10 mg/kg (p = 0.002) i.p.) was “significantly reduced the number of Wake bouts”. Besides, the Cataplexy bout duration entry in data set [8] (3 mg/kg i.p., p = 0.046) was “modest effect”. In data set [8] (10 mg/kg i.p., post hoc p = 0.005), the “Cumulative time in Wake” value is “significant effects”. For the same molecule, the “Cumulative time in NREM sleep” value in data set [8] (10 mg/kg i.p., post hoc p = 0.028) is recorded as “significant effects”. In data set [8] (10 mg/kg i.p., vs vehicle), the “Latency to REM sleep” value was “delayed REM sleep”. Besides, in data set [8] (1–10 mg/kg i.p.), the “NREM bout duration, post hoc test per dose” value is given as “did not identify any specific dose”; the “REM bout duration, post hoc test per dose” value was “did not identify any specific dose”; the “REM sleep rebound after early suppression” value is recorded as “rebound did not reach statistical significance”. Further, in data set [8] (all 3 doses (1, 3, 10 mg/kg i.p.)), the “Percent time in Cataplexy across the 6-h recording” value is recorded as “reduced Cataplexy across the 6-h period”. Moreover, the “Cumulative time in Cataplexy” value in data set [8] (all 3 doses i.p.) is given as “cumulative suppression of Cataplexy”. In addition, in data set [8] (all doses i.p., 6-h recording), the “Wake bout duration, treatment effect” value is “significant treatment effects”. In data set [8] (entire 6-h recording, i.p.), the REM/NREM ratio result was “unchanged”. Besides, the “Number of NREM bouts” value in data set [8] (first hour post-dosing, only middle and high doses i.p.) is “reduced the number of NREM bouts”. Moreover, in data set [8] (first hour, 1–10 mg/kg i.p.), the “Hourly amount of NREM sleep” value was “dose-related changes”, the “Hourly amount of REM sleep” value is given as “dose-related changes”, the “Hourly amount of Wake” value is “dose-related changes” and the “Number of Wake bouts” value is given as “dose-related effect”. For the same molecule, in data set [8] (first hour, 1–10 mg/kg i.p.), the “Reduction in hourly Cataplexy levels” value is on record as “did not reach statistical significance”. Also, the Wake bout duration result in data set [8] (first post-dosing hour (ZT13), all doses i.p.) is given as “increased Wake bout duration”. In data set [8] (hours after the first post-dosing hour, i.p.), the “Compensatory NREM sleep after increased wakefulness” value was “no compensatory increase in NREM sleep”. The “Suppression of cumulative REM sleep” value in data set [8] (lower doses i.p.) was “limited to the first post-dosing hour”. Moreover, the “Number of REM bouts” value in data set [8] (only 10 mg/kg i.p.) is on record as “reduced the number of REM bouts”. Further, the “Latency to NREM sleep” value in data set [8] (only 3 and 10 mg/kg i.p. (not 1 mg/kg), vs vehicle) is recorded as “delayed NREM”. The “Number of Cataplexy bouts” value in data set [8] (only the two highest concentrations i.p.) was “effective during the first and later hours”. The “Number of Wake bouts” value in data set [8] (second hour, only 10 mg/kg i.p.) is “reduced the number of Wake bouts”.

(Values after publication PMC10356740 (Journal of sleep research, 2023).)
